Article PMC7985749 (CNS Drugs, 2021)

Assays:
KDM1A = KDM1A (Homo sapiens, UniProt O60341); assay: Chemoprobe-based KDM1A target engagement in PBMCs; format: in vivo
[1] = Rodent models: therapeutic effect versus hematopoietic impact; format: in vivo; conditions: rodents
[2] = CSF pharmacokinetics substudy; format: in vivo, human; conditions: for Kp at 2 h / Kp at 6 h / Kp at 12 h / concentration at 2 h / concentration at 6 h / concentration at 12 h: male, human, oral; for Kp at 2 h / Kp at 6 h / Kp at 12 h: CSF / unbound plasma
Summary of the method: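 Open-label cohorts of healthy volunteers got a single oral dose of 2 or 4 mg. CSF and plasma were sampled predose and at preset timepoints, n = 3 subjects per timepoint. Levels were measured by GLP-validated LC-MS/MS: ethyl acetate liquid–liquid extraction, C18 column, positive ESI, deuterated internal standard. LLOQ was 50 pg/mL (CSF) and 10 pg/mL (plasma). Unbound plasma concentration was total corrected by an in vitro dialysis fraction unbound.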

[3] = 28-day GLP toxicology study in rats; conditions: rat, in vivo, oral
[4] = Adverse events / TEAEs, SAD cohort; format: in vivo, human
[5] = Safety and tolerability, all study stages; format: in vivo, human

Nc1nnc(CN[C@@H]2C[C@H]2c2ccc(OCc3ccccc3)cc2)o1 [vafidemstat]
Maximum KDM1A TE values (KDM1A; MAD, at 108 h after first dose (12 h after last dose), PBMCs): up to 90%
KDM1A binding in PBMCs (KDM1A; SAD and MAD): dose-dependent manner
Maximum KDM1A TE (KDM1A; SAD cohorts, 4 mg, at 12 h, PBMCs): around 80%
KDM1A TE peak versus plasma exposure (KDM1A; at Cmax,ss of ~ 30 ng/mL and AUCss of ~ 500 ng·h/mL): ~ 90%
KDM1A TE (KDM1A; older adult population, evaluable sample from a single individual): 85.6%
Window between the therapeutic effect and hematopoietic impact [1]: 30 fold
Blood–brain barrier crossing ([2]; CSF cohort, quantifiable CSF concentrations from 2 h post-dose): shown to cross the human blood–brain barrier
Kp at 2 h ([2]; 2 mg): 0.78
Kp at 6 h ([2]; 2 mg): 0.74
Kp at 12 h ([2]; 2 mg): 0.92
Kp at 2 h ([2]; 4 mg): 0.69
Kp at 6 h ([2]; 4 mg): 0.83
Kp at 12 h ([2]; 4 mg): 0.91
concentration at 2 h ([2]; CSF, 2 mg): 0.239 ng/mL
concentration at 6 h ([2]; CSF, 2 mg): 0.181 ng/mL
concentration at 12 h ([2]; CSF, 2 mg): 0.17 ng/mL
concentration at 2 h ([2]; CSF, 4 mg): 0.387 ng/mL
concentration at 6 h ([2]; CSF, 4 mg): 0.734 ng/mL
concentration at 12 h ([2]; CSF, 4 mg): 0.55 ng/mL
concentration at 2 h ([2]; plasma (unbound), 2 mg): 0.316 ng/mL
concentration at 6 h ([2]; plasma (unbound), 2 mg): 0.248 ng/mL
concentration at 12 h ([2]; plasma (unbound), 2 mg): 0.186 ng/mL
concentration at 2 h ([2]; plasma (unbound), 4 mg): 0.59 ng/mL
concentration at 6 h ([2]; plasma (unbound), 4 mg): 0.871 ng/mL
concentration at 12 h ([2]; plasma (unbound), 4 mg): 0.609 ng/mL
NOAEL at 28 days [3]: 0.2 mg/kg
Number of treatment-related AEs ([4]; SAD stage, subjects receiving vafidemstat): 12
Number of TEAEs (% of total TEAEs): Headache ([4]; SAD, 0.2 mg, n = 6): 1 (7.7) n (%)
Number of TEAEs (% of total TEAEs): Total ([4]; SAD, 0.2 mg, n = 6): 1 (7.7) n (%)
Number of TEAEs (% of total TEAEs): Euphoric mood ([4]; SAD, 0.6 mg, n = 6): 1 (7.7) n (%)
Number of TEAEs (% of total TEAEs): Feeling hot ([4]; SAD, 0.6 mg, n = 6): 1 (7.7) n (%)
Number of TEAEs (% of total TEAEs): Headache ([4]; SAD, 0.6 mg, n = 6): 1 (7.7) n (%)
Number of TEAEs (% of total TEAEs): Total ([4]; SAD, 0.6 mg, n = 6): 3 (23.1) n (%)
Number of TEAEs (% of total TEAEs): Musculoskeletal stiffness ([4]; SAD, 1.5 mg, n = 6): 1 (7.7) n (%)
Number of TEAEs (% of total TEAEs): Paresthesia ([4]; SAD, 1.5 mg, n = 6): 1 (7.7) n (%)
Number of TEAEs (% of total TEAEs): Total ([4]; SAD, 1.5 mg, n = 6): 2 (15.4) n (%)
Number of TEAEs (% of total TEAEs): Abdominal discomfort ([4]; SAD, 2.5 mg, n = 6): 1 (7.7) n (%)
Number of TEAEs (% of total TEAEs): Asthenia ([4]; SAD, 2.5 mg, n = 6): 1 (7.7) n (%)
Number of TEAEs (% of total TEAEs): Dry mouth ([4]; SAD, 2.5 mg, n = 6): 1 (7.7) n (%)
Number of TEAEs (% of total TEAEs): Total ([4]; SAD, 2.5 mg, n = 6): 3 (23.1) n (%)
Number of TEAEs (% of total TEAEs): Blunted affect ([4]; SAD, 4.0 mg, n = 6): 1 (7.7) n (%)
Number of TEAEs (% of total TEAEs): Euphoric mood ([4]; SAD, 4.0 mg, n = 6): 1 (7.7) n (%)
Number of TEAEs (% of total TEAEs): Headache ([4]; SAD, 4.0 mg, n = 6): 1 (7.7) n (%)
Number of TEAEs (% of total TEAEs): Total ([4]; SAD, 4.0 mg, n = 6): 3 (23.1) n (%)
Serious adverse events (SAEs) ([5]; during the study): No SAEs
Changes over time in hematological, biochemical, urinalysis parameters, vital signs, ECG values ([5]; planned SAD or MAD (including older adult) cohorts): No significant changes
Number of AEs reported by subjects receiving vafidemstat ([5]; three study stages (SAD, MAD, older adult), 120 AEs in total): 90
Number of TEAEs possibly or probably related to the study drug ([5]; volunteers treated with vafidemstat, three study stages, 108 TEAEs in total): 79
